ChEMBL document CHEMBL4613248, “Twelfth-Position Deuteration of Nevirapine Reduces 12-Hydroxy-Nevirapine Formation and Nevirapine-Induced Hepatocyte Death” (J Med Chem, 2020)

Legend:
Hepatocyte [1] = experiment: Induction of change in Igfbp1 protein expression in C57BL/6J mouse primary hepatocytes at 400 uM incubated for 8 hrs by relative-quantitation label-free proteomics analysis relative to NVP; assay type: cell-based
Summary of the method: (§1)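 Fresh primary hepatocytes from male C57BL/6J mice aged 8–13 weeks, adhered overnight, then given fresh medium containing compound (400 μM), NVP (400 μM) or vehicle (0.2% DMSO) for 8 h. Lysate reduced (DTT) and alkylated (iodoacetamide), acetone-precipitated and digested with trypsin. Label-free Top10 nanoLC-MS with precursor ion area quantitation; unpaired t test P values, Cohen's d effect size.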

[2] = Drug metabolism in C57BL/6J mouse primary hepatocytes assessed as O-GlucNVP metabolite formation at 10 uM incubated for 24 hrs by uHPLC-MS analysis; assay type: ADME, cell-based, Hepatocyte
Summary of the method: (§2)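 Fresh hepatocytes from male C57BL/6J mice (8–13 weeks), adhered overnight, then 10 μM substrate or vehicle (0.1% DMSO) for 24 h. Medium extracted with acetonitrile (50% final), dried, reconstituted in methanol; uHPLC-Orbitrap targeted SIM plus PRM (monooxygenated metabolites) or high-resolution ions (O-glucuronides, 459.1510/462.1700 ±5 ppm); four experimental replicates.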

Hepatocyte [3] = experiment: Induction of change in TM9SF1 protein expression in human primary hepatocytes at 10 uM incubated for 48 hrs by relative-quantitation label-free proteomics analysis relative to NVP; assay type: cell-based
Summary of the method: (§3)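 Cryoplateable pooled human hepatocytes (10 mixed-sex donors per pool; three pools), adhered overnight, then given fresh medium containing compound (10 μM), NVP (10 μM) or vehicle (0.1% DMSO) for 48 h. Lysate reduced (DTT) and alkylated (iodoacetamide), acetone-precipitated and digested with trypsin. Label-free Top10 nanoLC-MS with precursor ion area quantitation; unpaired t test P values, Cohen's d effect size.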

Cytochrome P450 2C9 = Cytochrome P450 2C9 (Homo sapiens, UniProt P11712); experiment: Drug metabolism assessed as human CYP2C9-mediated formation of 12-OHNVP at 10 uM pre-incubated for 30 mins followed by addition of NADPH regenerating reagents by uHPLC-MS analysis; assay type: ADME; conditions: recombinant enzyme
Sequence of Cytochrome P450 2C9 (P11712 whole entry): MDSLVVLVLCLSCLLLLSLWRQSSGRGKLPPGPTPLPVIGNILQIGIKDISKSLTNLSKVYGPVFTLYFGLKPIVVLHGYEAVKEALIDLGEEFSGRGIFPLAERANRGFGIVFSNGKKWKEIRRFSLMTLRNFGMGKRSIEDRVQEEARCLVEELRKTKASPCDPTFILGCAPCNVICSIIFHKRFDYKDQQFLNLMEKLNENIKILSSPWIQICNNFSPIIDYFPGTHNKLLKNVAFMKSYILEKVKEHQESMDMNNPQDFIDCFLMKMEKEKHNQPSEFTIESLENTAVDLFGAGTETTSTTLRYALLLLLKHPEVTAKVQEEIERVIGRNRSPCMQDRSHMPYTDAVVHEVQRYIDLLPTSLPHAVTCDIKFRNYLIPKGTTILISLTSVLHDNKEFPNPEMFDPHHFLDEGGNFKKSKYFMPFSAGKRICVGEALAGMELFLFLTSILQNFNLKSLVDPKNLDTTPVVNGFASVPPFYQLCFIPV
Summary of the method: (§4)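 Insect-cell microsomes with single cDNA-expressed human P450 (100 nM) in 0.1 M potassium phosphate; 10 μM substrate prewarmed 5 min at 37 °C with NADPH-regenerating system, reaction started by adding microsomes; 30 min at 37 °C, 0.1% DMSO. Stopped, dried, reconstituted in methanol; triple-quadrupole SRM (12-OH 283.1→223.0, 2-OH 283.1→160.9, 3-OH 283.1→241.9), peak height; three replicates, mean ± SD.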

[4] = Drug metabolism in human primary hepatocytes assessed as O-GlucNVP metabolite formation at 10 uM incubated for 24 hrs by uHPLC-MS analysis; assay type: ADME, cell-based, Hepatocyte
Summary of the method: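 Cryoplateable pooled human hepatocytes (10 mixed-sex donors per pool, three lots), adhered overnight, then 10 μM substrate or vehicle (0.1% DMSO) for 24 or 48 h in InVitroGRO CP medium. Medium extracted with 50% acetonitrile, dried, reconstituted in methanol; uHPLC-Orbitrap MS/MS for monooxygenated metabolites, high-resolution MS for O-glucuronide.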

Hepatocyte [5] = experiment: Induction of change in KlAA2013 protein expression in human primary hepatocytes at 10 uM incubated for 48 hrs by relative-quantitation label-free proteomics analysis relative to NVP; assay type: cell-based; summary of the method: as §3
Hepatocyte [6] = experiment: Induction of change in DERA protein expression in human primary hepatocytes at 10 uM incubated for 48 hrs by relative-quantitation label-free proteomics analysis relative to NVP; assay type: cell-based; summary of the method: as §3
Hepatocyte [7] = experiment: Induction of change in MRPL23 protein expression in human primary hepatocytes at 10 uM incubated for 48 hrs by relative-quantitation label-free proteomics analysis relative to NVP; assay type: cell-based; summary of the method: as §3
Hepatocyte [8] = experiment: Induction of change in Fam120A protein expression in C57BL/6J mouse primary hepatocytes at 400 uM incubated for 8 hrs by relative-quantitation label-free proteomics analysis relative to NVP; assay type: cell-based; summary of the method: as §1
Hepatocyte [9] = experiment: Induction of change in ALAD protein expression in human primary hepatocytes at 10 uM incubated for 48 hrs by relative-quantitation label-free proteomics analysis relative to NVP; assay type: cell-based; summary of the method: as §3
Hepatocyte [10] = experiment: Toxicity in C57BL/6J mouse primary hepatocytes assessed as reduction in cell viability by measuring EtBr-positive cell nuclei level at 400 uM incubated for 8 hrs by EtBr/AcrO staining based assay (reference value: 19%)
Summary of the method: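 Fresh male C57BL/6J mouse hepatocytes on collagen-coated coverslips, 400 μM compound or vehicle (0.2% DMSO) for 8 h; 10 μM staurosporine as positive control. Ethidium bromide/acridine orange costaining, imaging, percentage of EtBr-positive nuclei scored as dead cells; unpaired two-tailed t test.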

Hepatocyte [11] = experiment: Induction of change in Sirt5 protein expression in C57BL/6J mouse primary hepatocytes at 400 uM incubated for 8 hrs by relative-quantitation label-free proteomics analysis relative to NVP; assay type: cell-based; summary of the method: as §1
Hepatocyte [12] = experiment: Induction of change in EXOSC1 protein expression in human primary hepatocytes at 10 uM incubated for 48 hrs by relative-quantitation label-free proteomics analysis relative to NVP; assay type: cell-based; summary of the method: as §3
Hepatocyte [13] = experiment: Induction of change in Acot13 protein expression in C57BL/6J mouse primary hepatocytes at 400 uM incubated for 8 hrs by relative-quantitation label-free proteomics analysis relative to NVP; assay type: cell-based; summary of the method: as §1
Hepatocyte [14] = experiment: Induction of change in PLEKHA6 protein expression in human primary hepatocytes at 10 uM incubated for 48 hrs by relative-quantitation label-free proteomics analysis relative to NVP; assay type: cell-based; summary of the method: as §3
Cytochrome P450 1A1 = biological target: T1, Cytochrome P450 1A1 (Homo sapiens, UniProt P04798); experiment: Drug metabolism assessed as human CYP1A1-mediated formation of 12-OHNVP at 10 uM pre-incubated for 30 mins followed by addition of NADPH regenerating reagents by uHPLC-MS analysis; assay type: ADME; conditions: recombinant enzyme; summary of the method: as §4
T1 sequence (P04798 whole entry): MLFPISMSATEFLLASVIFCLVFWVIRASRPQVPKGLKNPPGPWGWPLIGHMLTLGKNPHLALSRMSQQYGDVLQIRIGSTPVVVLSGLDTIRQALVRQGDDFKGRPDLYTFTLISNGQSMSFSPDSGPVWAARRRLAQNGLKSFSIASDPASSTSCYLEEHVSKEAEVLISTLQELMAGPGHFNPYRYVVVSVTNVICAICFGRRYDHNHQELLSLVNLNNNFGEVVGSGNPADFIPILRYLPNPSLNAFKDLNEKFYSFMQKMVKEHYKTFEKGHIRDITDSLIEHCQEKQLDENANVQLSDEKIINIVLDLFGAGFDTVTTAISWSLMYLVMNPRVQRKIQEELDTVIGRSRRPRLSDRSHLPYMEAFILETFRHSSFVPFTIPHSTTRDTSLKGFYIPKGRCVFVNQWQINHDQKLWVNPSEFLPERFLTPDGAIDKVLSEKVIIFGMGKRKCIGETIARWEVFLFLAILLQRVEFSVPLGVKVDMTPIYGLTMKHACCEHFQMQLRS

[15] = Drug metabolism in C57BL/6J mouse primary hepatocytes assessed as 12-O-GlucD2NVP metabolite formation at 10 uM incubated for 24 hrs by uHPLC-MS analysis; assay type: ADME, cell-based, Hepatocyte; summary of the method: as §2
Hepatocyte [16] = experiment: Induction of change in MTX2 protein expression in human primary hepatocytes at 10 uM incubated for 48 hrs by relative-quantitation label-free proteomics analysis relative to NVP; assay type: cell-based; summary of the method: as §3

SMILES: [2H]C([2H])([2H])c1ccnc2c1NC(=O)c1cccnc1N2C1CC1
- fold change (FC) (Hepatocyte [1]): 4.7
- Drug metabolism [2]: Metabolite_Detected
- fold change (FC) (Hepatocyte [3]): -1.86
- Drug metabolism (Cytochrome P450 2C9): Metabolite_Detected
- Drug metabolism [4]: Metabolite_Detected
- fold change (FC) (Hepatocyte [5]): 1.36
- fold change (FC) (Hepatocyte [6]): -1.63
- fold change (FC) (Hepatocyte [7]): 8.32
- fold change (FC) (Hepatocyte [8]): 2.06
- fold change (FC) (Hepatocyte [9]): -1.86
- Activity (Hepatocyte [10]): 36.8%
- fold change (FC) (Hepatocyte [11]): 1.56
- fold change (FC) (Hepatocyte [12]): -2.73
- fold change (FC) (Hepatocyte [13]): -1.97
- fold change (FC) (Hepatocyte [14]): 1.59
- Drug metabolism (Cytochrome P450 1A1): Metabolite_Detected
- Drug metabolism [15]: Metabolite_Notdetected
- fold change (FC) (Hepatocyte [16]): -1.67
